Screening results: PubChem, several laboratories
PKD1 inh: blocks activity of human protein kinase D1 | PKD1 kinase fluorescence polarization assay | inhibition, % (test concentration not listed) | Q15139 | hit rate 0.056% among 200,000; in the data active = inhibition above about 50%
p97 inhibitor: blocks human p97 ATPase activity; P55072; recombinant p97 ATPase, Kinase-Glo ATP luminescence, 3 h; inhibition, % at 8 µM; hit rate 0.42% among 220,000; AID 1481; in the data active = inhibition above about 15%;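 also: 0% = DMSO vehicle and 100% = wells lacking enzyme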
Cl transport mod: KCC2 (human) Cl- transport modulation | hit rate 2.2% among 190,000 | KCC2 cells, thallium flux FluoZin-2 fluorescence | B-score of Tl+ flux slope (higher = more flux/activation; lower = inhibition) at 10 µM | AID 1456;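 active = thallium flux slope and its plate-corrected score both differing from the plate sample mean at a set confidence after two filtering rounds, in either direction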;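 also: slope of fluorescence scaled to starting intensity during 10 to 20 s after thallium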
Redox H2O2 prof: compounds producing H2O2 with reducing agent – biochemical, NIH compound library profiling, artefact control for MLSCN library redox annotation, primary screen. DTT-dependent redox cycling H2O2, phenol red/HRP absorbance; 100% = 100 µM peroxide control, 0% = buffer. activation, % at 10 µM. hit rate 0.03% among 200,000;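 active = activation of at least 50% relative to the plate's high and low controls in the primary single-dose screen; inactive = activation below 50%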;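 also: compound incubated with DTT at 0.8 mM final as the reducing agent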
MDM2 E3 inh: inhibitors of human Mdm2 E3 ubiquitin ligase | Q00987 | cell-based MDM2 ubiquitination luciferase reporter, 2 h; 0 = plate control, 100 = twice control, blank-subtracted | signal enhancement, % at 5 µM | hit rate 0.11% among 210,000 | AID 1230;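 active = signal enhancement of 30% or more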;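 also: luminescence tracks abundance of the self-degrading MDM2-luciferase fusion protein; higher signal means inhibition of MDM2 E3 ligase activity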
Target sequence (Q00987 whole entry, looked up, the tested form may be a part): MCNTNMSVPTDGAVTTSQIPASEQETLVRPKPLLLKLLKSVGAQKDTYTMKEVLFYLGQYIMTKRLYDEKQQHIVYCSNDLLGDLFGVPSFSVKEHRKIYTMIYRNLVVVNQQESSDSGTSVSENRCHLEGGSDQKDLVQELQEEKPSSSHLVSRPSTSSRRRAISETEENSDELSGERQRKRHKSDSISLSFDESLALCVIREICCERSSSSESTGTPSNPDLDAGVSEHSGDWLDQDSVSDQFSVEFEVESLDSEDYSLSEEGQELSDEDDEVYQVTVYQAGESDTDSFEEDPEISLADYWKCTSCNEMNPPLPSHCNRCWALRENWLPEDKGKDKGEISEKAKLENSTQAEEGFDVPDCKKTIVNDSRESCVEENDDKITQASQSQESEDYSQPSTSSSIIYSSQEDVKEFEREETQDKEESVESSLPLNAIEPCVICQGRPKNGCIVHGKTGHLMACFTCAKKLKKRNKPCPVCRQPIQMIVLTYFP
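Test system: stable mammalian line carrying autodegrading MDM2–luciferase fusion reporter; quantity: 2000 cells in each well; times: 4 h cell settling then 2 h compound exposure, 37 °C; detection: luminescence with SteadyLite reagent, 15 min at room temperature; evaluation: percent signal gain over controls, blank-subtracted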
ROMK mod: modulators of human ROMK potassium channel. P48048. Tet-inducible ROMK, thallium flux fluorescence; actives lie on both sides. B-score at 10 µM. hit rate 2% among 130,000. AID 1918;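 active = signal ratio slope over the read window, or its plate-corrected B-score, at least 3 SD from the plate mean, either direction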;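 also: B-score of the F/F0 ratio slope over 7 to 12 s after thallium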
KCC2 secondary: KCC2 (human) modulation, secondary assay. shares compounds with Cl transport mod. HEK293-KCC2, thallium flux, FluoZin2 fluorescence; active compounds read high. normalised thallium flux (F/F0 slope) at 10 µM. hit rate 15% among 3,700. AID 1713;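 active = thallium flux slope above the same plate's solvent-only control mean plus 3 SD; inconclusive = the two replicate wells disagree; inactive = no significant difference from solvent-only control wells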
KCC2 bumet counter: bumetanide-insensitive thallium flux in KCC2 cells with ouabain, counter-screen. AID 1714. HEK293-KCC2 + bumetanide/ouabain, thallium flux FluoZin2; active compounds read high. normalized thallium flux at 10 µM. hit rate 49% among 3,700. shares compounds with Cl transport mod;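 active = thallium entry rate above the same plate's blocked-transporter control wells by more than 3 SD; inconclusive = the two repeat wells disagree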;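 also: raw slope of fluorescence over initial fluorescence between 10 and 20 s after thallium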
KCC2 secondary2: KCC2 (human) modulation, second secondary assay; shares compounds with Cl transport mod; HEK293-KCC2, thallium flux FluoZin2 fluorescence; actives lie on both sides; F/F0 rise rate, 10–20 s post-thallium; normalized thallium flux at 10 µM; hit rate 23% among 3,700; AID 1715;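 active = thallium flux slope more than 3 SD above or below the plate's solvent-only control mean, mostly below; inconclusive = the two repeat wells disagreed; inactive = no significant shift from solvent-only controls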;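 also: raw slope with 0.1% DMSO as baseline and bumetanide as block control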
HEK293 Tl flux: parental HEK flux effect, counter-screen | thallium flux rate (normalised fluorescence) at 10 µM | shares compounds with Cl transport mod | HEK293 parental cells, thallium flux FluoZin2, ouabain; baseline-ratio fluorescence slope, 10–20 s after thallium | hit rate 46% among 3,700;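 active = thallium flux rate significantly above the same plate's solvent-only control wells, beyond their mean plus 3 SD; inconclusive = the two replicate wells gave conflicting results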
KCC2 ouabain: confirmation of human KCC2 modulators with ouabain. raw Tl+ flux slope (below DMSO = inhibition, above = activation) at 10 µM. HEK293-KCC2, thallium flux FluoZin2 fluorescence; bidirectional: low = inhibitor, high = activator. hit rate 48% among 3,700. shares compounds with Cl transport mod;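 active = thallium flux slope beyond 3 SD from same-plate DMSO control mean in most replicates, usually higher, sometimes lower; inconclusive = repeat tests gave conflicting results; inactive = no significant difference from controls in most replicates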;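 also: slope of initial-normalized fluorescence between seconds 10 and 20 after thallium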
HEK counter2: parental HEK flux effect, counter-screen 2; shares compounds with Cl transport mod; HEK293 parental, thallium flux FluoZin-2 fluorescence slope; thallium flux slope at 10 µM; hit rate 33% among 3,700; AID 1718;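 active = thallium flux slope above the same plate's solvent-control mean plus 3 SD in both duplicate wells; inconclusive = duplicate wells that disagreed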;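 also: run without ouabain in cells lacking the KCC2 cotransporter; slope of fluorescence scaled to its starting value between 10 and 20 s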
Active calls of the source: *; ? = inconclusive; / = no result given. The list is not random: actives were taken first. Their share in the collection is about 3.4%.

SMILES | PKD1 inh | p97 inhibitor | Cl transport mod | Redox H2O2 prof | MDM2 E3 inh | ROMK mod | KCC2 secondary | KCC2 bumet counter | KCC2 secondary2 | HEK293 Tl flux | KCC2 ouabain | HEK counter2
CCOc1ccc2nc(SCC)[nH]c2c1 | -1 | -4 | -0.069 | 0 | -5 | / | / | / | / | / | / | /
COc1ccc(NC(=O)CSc2nccn2-c2ccccc2)c(OC)c1 | -15 | 4 | -0.093 | -2 | 3 | / | / | / | / | / | / | /
O=C(NNC(=O)C1CC2CCC1C2)c1sc2ccccc2c1Cl (stereo not given) | -4 | 3 | 9.5* | 0 | -8 | / | 0.01 | 0.041* | 0.031 | 0.019* | 0.025 | 0.012*
O=C(N/N=C/c1ccc(-c2cccc([N+](=O)[O-])c2)o1)c1ccccc1O | -3 | 0 | 3.4* | 0 | -14 | 0.26 | 0.011 | 0.024* | 0.038 | 0.012* | 0.032* | ?
CCOc1ccc(N(CC(=O)Nc2c(C)n(C)n(-c3ccccc3)c2=O)S(=O)(=O)c2ccccc2)cc1 | -6 | 1 | -2.8* | -1 | -1 | 0.064 | 0.0093 | 0.0068 | 0.031 | 0.0082 | 0.018 | 0.011
O=C(Cn1cnc2scc(-c3ccc(Cl)cc3)c2c1=O)N1CCOCC1 | / | 4 | 0.41 | / | / | / | / | / | / | / | / | /
NC(=S)Nc1nc2ccccc2s1 | 9 | 1 | 102* | 0 | -4 | 0.15 | 0.041* | 0.087* | 0.051* | 0.057* | 0.056* | 0.061*
CN(C)c1nc(=NCc2ccco2)ss1 | / | 6 | 45* | / | 37* | / | 0.037* | 0.06* | 0.041 | ? | 0.052* | ?
CC1CCCCC12NC(=S)N(c1ccccc1)N2 (stereo not given) | / | 4 | 8.1* | / | -13 | -0.14 | ? | 0.022* | 0.034 | 0.016* | 0.027 | 0.012*
COCCCn1c(SCC(=O)Nc2nnc(C)s2)nnc1-c1ccoc1C | -2 | 5 | / | 2 | -9 | / | 0.0073 | 0.005 | 0.034 | 0.0081 | 0.019 | 0.011
C/C(=N\Nc1ccc(S(=O)(=O)N2CCOCC2)cc1[N+](=O)[O-])C(C)C | -5 | 2 | 0.61 | -3 | 5 | -0.081 | / | / | / | / | / | /
COc1cc2c(cc1NC(=O)C1CCCO1)oc1ccccc12 (stereo not given) | -8 | -3 | -0.36 | 2 | -6 | / | / | / | / | / | / | /
COc1cc(/C=C/C(=O)OCC(=O)Nc2ccc(C)c(S(=O)(=O)N3CCCCC3)c2)ccc1O | 5 | 5 | -2.4 | 0 | / | 0.023 | / | / | / | / | / | /
COc1ccc(CCNC(=O)CN2CCN(S(=O)(=O)c3ccc(Cl)cc3)CC2)cc1OC | -5 | 0 | / | 0 | -27 | 0.12 | / | / | / | / | / | /
Cc1cccc(N(C)S(=O)(=O)c2cccc3nsnc23)c1 | 2 | -2 | -0.68 | -3 | -8 | / | / | / | / | / | / | /
O=C(NNC(=S)NC(=O)C12CC3CC(CC(C3)C1)C2)c1ccncc1 | -8 | 8 | / | 0 | -9 | / | 0.017* | 0.038* | 0.036 | 0.02* | 0.029 | 0.013*
Cc1ccc(C)c(/C=N/n2cc(-c3ccccc3)[nH]c2=S)c1 | 2 | 2 | 21* | 0 | -6 | 0.77 | 0.013* | 0.047* | 0.035 | 0.055* | 0.041* | 0.014*
COC(=O)C(Cc1ccc(O)cc1)NC(=O)c1ccccc1OC (stereo not given) | 4 | 0 | -5.2* | -1 | -19 | / | 0.0089 | ? | 0.031 | 0.0085 | 0.018 | 0.011
CC(C)OC(=O)c1cc2c(ccn2C)n1CC(=O)N1CCC(Cc2ccccc2)CC1 | 0 | -9 | -5.7* | 1 | -5 | / | 0.0064 | 0.0042 | 0.024* | ? | 0.014* | 0.0099
Cn1nc(C(=O)Nc2nc3ccc(S(C)(=O)=O)cc3s2)ccc1=O | 3 | -7 | 4.7* | 0 | -11 | -0.12 | 0.012 | 0.021* | 0.032 | 0.013* | 0.026 | ?
Cc1ccc(Nc2nnc(SC/C(O)=C(\C#N)c3nc4ccccc4[nH]3)s2)c(C)c1 | 4 | 6 | -4.2* | 1 | 5 | / | ? | 0.0071 | ? | ? | 0.014* | 0.012*
CC(C)CCNC(=O)[C@H](CSCc1ccccc1)N1Cc2ccccc2C1=O | -6 | -4 | -4.2* | 0 | / | -0.6 | 0.0058* | 0.0045 | ? | ? | 0.014* | 0.0093
S=c1[nH]nc(CSc2nc3ccccc3s2)o1 | -8 | 4 | -5.5 | 0 | -28 | 0.87 | / | / | / | / | / | /
O=C(Nc1ccc2c(c1)OCCO2)c1ccc(CN2CCOCC2)cc1 | -9 | -6 | 0.012 | 2 | -17 | / | / | / | / | / | / | /
CC(C)Cc1[nH]c(=O)c(C#N)c2c1CCCC2 | 7 | 1 | -0.5 | 0 | -5 | 0.3 | 0.016 | 0.0045 | 0.027 | ? | 0.017 | 0.01
SMILES | PKD1 inh | p97 inhibitor | Cl transport mod | Redox H2O2 prof | MDM2 E3 inh | ROMK mod | KCC2 secondary | KCC2 bumet counter | KCC2 secondary2 | HEK293 Tl flux | KCC2 ouabain | HEK counter2
CNC(=O)c1c(NC(=O)c2ccc(S(=O)(=O)N3CCCc4ccccc43)cc2)sc2c1CCN(C)C2 | / | 10 | 0.91 | / | -6 | -1.9 | / | / | / | / | / | /
CCOC(=O)Cn1cc(C(=O)C(C)(C)C)c2ccccc21 | 1 | -1 | -0.5 | -1 | -10 | -1.3 | / | / | / | / | / | /
COC(=O)c1sc(=S)n(Cc2ccccc2)c1C | / | -5 | -2.2 | / | -3 | / | / | / | / | / | / | /
CCCCN(CC)C(=O)Cn1cnc2ccc(S(=O)(=O)N3CCC(C)CC3)cc2c1=O | -9 | 1 | 0.53 | 0 | 14 | / | / | / | / | / | / | /
Nc1c(C(=O)O)sc2nc(-c3ccccc3)cc(-c3ccc(F)cc3)c12 | / | 12 | -5.4* | / | -9 | -0.34 | 0.0089 | 0.012* | 0.028 | 0.0069 | 0.012* | 0.01
O=C(CSc1ccc(-c2ccccc2)nn1)c1ccccc1 | 4 | 1 | -4.1* | 0 | -9 | / | 0.0053 | ? | 0.022* | 0.0086 | ? | 0.011
COc1ccc(NC(=S)N/N=C/c2cccn2Cc2ccccc2F)cc1 | 1 | 3 | 0.99 | -1 | -5 | 0.21 | / | / | / | / | / | /
CC1CCCCN1CCn1c(=S)[nH]c2ncccc2c1=O (stereo not given) | 3 | -1 | / | -3 | -20 | 0.2 | / | / | / | / | / | /
O=C(Nc1nnc(C(F)(F)F)s1)C1COc2ccccc2O1 (stereo not given) | 0 | -6 | -3.8* | -2 | -18 | / | 0.0083 | 0.0068 | 0.035 | 0.0043 | 0.018 | 0.012
